Data published in ChEMBL document CHEMBL1153568, “Synthesis and anticonvulsant activity of N-(2-hydroxyethyl) cinnamamide derivatives” (Eur J Med Chem, 2009).
Calls of active or inactive are those of the source.

Assays:
Mus musculus [1] = experiment: Anticonvulsant activity in Kunming mouse assessed as protection against maximal electroshock-induced seizures at 30 mg/kg, ip after 4 hrs; type: functional, organism-based; parameters: dose 30 mg/kg
Outline: (§1)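 Maximal electroshock test in mice, five per group, dosed i.p. with suspension in 1:19 DMSO/saline plus 0.5% methylcellulose; seizures evoked at 0.5 h or 4 h after dosing. Protection defined as abolition of hind leg tonic maximal extension; scored as number protected/number tested.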

Mus musculus [2] = experiment: Anticonvulsant activity in ip dosed Kunming mouse assessed as protection against maximal electroshock-induced seizures; type: functional
Outline: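 Phase II quantification: mice (ten per dose) dosed i.p. with compound suspended in 1:19 DMSO/saline, 0.5% methylcellulose; MES given 30 min later, protection being abolition of hind leg tonic extension. ED50, dose protecting 50% of animals, reported with 95% confidence limits.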

[3] = Neurotoxicity in ip dosed Kunming mouse by rotarod test; type: toxicity, organism-based; conditions: in vivo
Mus musculus [4] = experiment: Protective index, ratio of TD50 for neurotoxicity to ED50 for anticonvulsant activity in ip dosed Kunming mouse; type: functional
Mus musculus [5] = experiment: Anticonvulsant activity against subcutaneous pentylenetetrazole-induced seizures in Kunming mouse assessed as clonic seizures of at 50 mg/kg, ip after 0.5 hrs; type: functional
Outline: (§2)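 Test agent given i.p. (suspension in 1:19 DMSO/saline, 0.5% methylcellulose); 30 min later PTZ 85 mg/kg in saline given sc. Animals kept in individual cages, watched 30 min; clonic seizures, tonic seizures and deaths counted, expressed as percent.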

Mus musculus [6] = experiment: Anticonvulsant activity against subcutaneous pentylenetetrazole-induced seizures in Kunming mouse assessed as tonic seizures of at 50 mg/kg, ip after 0.5 hrs; type: functional; outline: as §2
Mus musculus [7] = experiment: Toxicity in Kunming mouse assessed as subcutaneous pentylenetetrazole-induced lethality at 50 mg/kg, ip after 0.5 hrs; type: organism-based; parameters: dose 50 mg/kg; conditions: in vivo, sc
Outline: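 Test article at 50 mg/kg i.p. in 1:19 (vol/vol) DMSO/saline with 0.5% methylcellulose. After 30 min, pentylenetetrazole at 85 mg/kg in saline was given sc. Animals were caged individually and watched for 30 min, with clonic and tonic seizures and deaths counted.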

Mus musculus [8] = experiment: Anticonvulsant activity against isoniazid-induced seizures in Kunming mouse assessed as clonic seizures of at 50 mg/kg, ip after 0.5 hrs; type: functional; conditions: route intraperitoneal
Outline: (§3)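 Compounds suspended in 1:19 DMSO/saline containing 0.5% methylcellulose and given i.p.; after 30 min mice received isoniazid 250 mg/kg i.p., a dose convulsing 100% of animals. Each mouse housed singly and observed 1 h; percent of animals with clonic and tonic seizures, and lethality, recorded.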

Mus musculus [9] = experiment: Anticonvulsant activity against 3-mercaptopropionic acid-induced seizures in Kunming mouse assessed as clonic seizures of at 50 mg/kg, ip after 0.5 hrs; type: functional; conditions: route intraperitoneal
Outline: (§4)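 Mice given test agent i.p. as suspension in 1:19 DMSO/saline with 0.5% methylcellulose; 30 min later 60 mg/kg 3-mercaptopropionic acid in saline injected sc. Latency and duration of convulsions, latency and percentage lethality recorded over 1 h after convulsant; clonic and tonic seizure incidence reported as percent of animals.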

Mus musculus [10] = experiment: Anticonvulsant activity against isoniazid-induced seizures in Kunming mouse assessed as tonic seizures of at 50 mg/kg, ip after 0.5 hrs; type: functional; conditions: route intraperitoneal; outline: as §3
Mus musculus [11] = experiment: Toxicity in Kunming mouse assessed as isoniazid-induced lethality at 50 mg/kg, ip after 0.5 hrs; type: organism-based; parameters: dose 50 mg/kg, route intraperitoneal; conditions: in vivo
Outline: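 Mice were dosed i.p. at 50 mg/kg with a suspension in 1:19 (vol/vol) DMSO/saline containing 0.5% methylcellulose. Isoniazid (250 mg/kg, i.p.) was given 30 min later. Mice were then housed singly and observed for 1 h, scoring clonic seizures, tonic seizures and deaths.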

Mus musculus [12] = experiment: Anticonvulsant activity against 3-mercaptopropionic acid-induced seizures in Kunming mouse assessed as tonic seizures of at 50 mg/kg, ip after 0.5 hrs; type: functional; conditions: route intraperitoneal; outline: as §4
Mus musculus [13] = experiment: Anticonvulsant activity against thiosemicarbazide-induced seizures in Kunming mouse assessed as clonic seizures of at 50 mg/kg, ip after 2.5 hrs; type: functional; conditions: route intraperitoneal
Mus musculus [14] = experiment: Anticonvulsant activity against thiosemicarbazide-induced seizures in Kunming mouse assessed as tonic seizures of at 50 mg/kg, ip after 2.5 hrs; type: functional; conditions: route intraperitoneal
Mus musculus [15] = experiment: Toxicity in Kunming mouse assessed as thiosemicarbazide-induced lethality at 50 mg/kg, ip after 2.5 hrs; type: organism-based; parameters: dose 50 mg/kg, route intraperitoneal; conditions: in vivo
Mus musculus [16] = experiment: Anticonvulsant activity in Kunming mouse assessed as protection against maximal electroshock-induced seizures at 300 mg/kg, ip after 4 hrs; type: functional, organism-based; parameters: dose 300 mg/kg; outline: as §1
Mus musculus [17] = experiment: Anticonvulsant activity in Kunming mouse assessed as protection against maximal electroshock-induced seizures at 100 mg/kg, ip after 30 mins; type: functional, organism-based; parameters: dose 100 mg/kg; outline: as §1
Mus musculus [18] = experiment: Anticonvulsant activity in Kunming mouse assessed as protection against maximal electroshock-induced seizures at 100 mg/kg, ip after 4 hrs; type: functional, organism-based; parameters: dose 100 mg/kg; outline: as §1
Mus musculus [19] = experiment: Toxicity in Kunming mouse assessed as 3-mercaptopropionic acid-induced lethality at 50 mg/kg, ip after 0.5 hrs; type: organism-based; parameters: dose 50 mg/kg, route intraperitoneal; conditions: in vivo
Outline: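 Compound given i.p. at 50 mg/kg as a suspension in 1:19 (vol/vol) DMSO/saline (0.9% NaCl) with 0.5% methylcellulose. At 30 min, 3-mercaptopropionic acid at 60 mg/kg in saline was injected sc. Convulsion latency and duration, and the latency and percentage of lethality, were recorded over the following 1 h.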

Mus musculus [20] = experiment: Anticonvulsant activity in Kunming mouse assessed as protection against maximal electroshock-induced seizures at 30 mg/kg, ip after 30 mins; type: functional, organism-based; parameters: dose 30 mg/kg; outline: as §1

O=C(/C=C/c1ccc2c(c1)OCO2)NCCO
Activity (Mus musculus [1]): inactive
ED50 (Mus musculus [2]): 32.4 mg/kg
TD50 [3]: 105 mg/kg
Ratio TD50/ED50 (Mus musculus [4]): 3.3

NC(=O)N1c2ccccc2C=Cc2ccccc21 [CARBAMAZEPINE]
ED50 (Mus musculus [2]): 8.8 mg/kg
Activity (Mus musculus [5]): 100%
Activity (Mus musculus [6]): 0%
Activity (Mus musculus [7]): 10%
Activity (Mus musculus [8]): 50%
Activity (Mus musculus [9]): 100%
Activity (Mus musculus [10]): 0%
Activity (Mus musculus [11]): 0%
Activity (Mus musculus [12]): 0%
Activity (Mus musculus [13]): 100%
Activity (Mus musculus [14]): 0%
Activity (Mus musculus [15]): 20%

O=C(/C=C/c1ccc(Cl)cc1Cl)NCCO
Activity (Mus musculus [16]): inactive

O=C(/C=C/c1ccccc1Cl)NCCO
Activity (Mus musculus [17]): Active
Activity (Mus musculus [18]): inactive
ED50 (Mus musculus [2]): 59 mg/kg
TD50 [3]: 152 mg/kg
Ratio TD50/ED50 (Mus musculus [4]): 2.6

O=C(/C=C/c1ccccc1)NCCO [IDROCILAMIDE]
Activity (Mus musculus [1]): inactive
ED50 (Mus musculus [2]): 17.7 mg/kg
TD50 [3]: 155 mg/kg
Ratio TD50/ED50 (Mus musculus [4]): 8.8
Activity (Mus musculus [5]): 100%
Activity (Mus musculus [6]): 20%
Activity (Mus musculus [7]): 10%
Activity (Mus musculus [8]): 100%
Activity (Mus musculus [9]): 100%
Activity (Mus musculus [10]): 70%
Activity (Mus musculus [11]): 20%
Activity (Mus musculus [12]): 10%
Activity (Mus musculus [19]): 10%
Activity (Mus musculus [13]): 100%
Activity (Mus musculus [14]): 40%
Activity (Mus musculus [15]): 30%

Cc1ccc(/C=C/C(=O)NCCO)cc1
Activity (Mus musculus [18]): inactive

O=C(CCc1ccccc1)NCCO
Activity (Mus musculus [16]): inactive

COc1ccc(/C=C/C(=O)NCCO)cc1
Activity (Mus musculus [18]): inactive

O=C(/C=C/c1ccccc1F)NCCO
Activity (Mus musculus [1]): inactive
ED50 (Mus musculus [2]): 35.3 mg/kg
TD50 [3]: 219 mg/kg
Ratio TD50/ED50 (Mus musculus [4]): 6.2

O=C(Cc1ccccc1)NCCO
Activity (Mus musculus [16]): inactive

O=C(NCCO)c1ccccc1
Activity (Mus musculus [16]): inactive

O=C(/C=C/c1ccccc1Br)NCCO
Activity (Mus musculus [18]): inactive
ED50 (Mus musculus [2]): 68.2 mg/kg
TD50 [3]: 228 mg/kg
Ratio TD50/ED50 (Mus musculus [4]): 3.3

CN(C)c1ccc(/C=C/C(=O)NCCO)cc1
Activity (Mus musculus [18]): inactive
ED50 (Mus musculus [2]): 66.1 mg/kg
TD50 [3]: 304 mg/kg
Ratio TD50/ED50 (Mus musculus [4]): 4.6

O=C(/C=C/c1cccc(F)c1)NCCO
Activity (Mus musculus [20]): Active
Activity (Mus musculus [1]): inactive
ED50 (Mus musculus [2]): 17 mg/kg
TD50 [3]: 211 mg/kg
Ratio TD50/ED50 (Mus musculus [4]): 12.4
Activity (Mus musculus [5]): 100%
Activity (Mus musculus [6]): 40%
Activity (Mus musculus [7]): 20%
Activity (Mus musculus [9]): 100%
Activity (Mus musculus [12]): 30%
Activity (Mus musculus [19]): 50%
Activity (Mus musculus [13]): 100%
Activity (Mus musculus [14]): 50%
Activity (Mus musculus [15]): 40%

O=C(/C=C/c1ccc(Br)cc1)NCCO
Activity (Mus musculus [18]): inactive
ED50 (Mus musculus [2]): 76 mg/kg
TD50 [3]: 98.3 mg/kg
Ratio TD50/ED50 (Mus musculus [4]): 1.3

O=C(/C=C/c1ccc(F)cc1)NCCO
Activity (Mus musculus [17]): Active
Activity (Mus musculus [18]): inactive
ED50 (Mus musculus [2]): 45.6 mg/kg
TD50 [3]: 98.3 mg/kg
Ratio TD50/ED50 (Mus musculus [4]): 2.2

O=C(/C=C/c1cccc(Cl)c1)NCCO
Activity (Mus musculus [1]): inactive
ED50 (Mus musculus [2]): 25 mg/kg
TD50 [3]: 127 mg/kg
Ratio TD50/ED50 (Mus musculus [4]): 5.1
Activity (Mus musculus [11]): 20%

O=C(/C=C/c1ccc(Cl)cc1)NCCO
Activity (Mus musculus [18]): inactive
ED50 (Mus musculus [2]): 73.4 mg/kg
TD50 [3]: 98.4 mg/kg
Ratio TD50/ED50 (Mus musculus [4]): 1.3
